# pIC50, pKd: −log10 of the molar value. Active and inactive are the calls of the source. The rule behind the calls is not given here.
# Columns and labels:
# Quadruplex DNA [1] = assay: Binding affinity to mito 78 G4 DNA (unknown origin) assessed as dissociation constant measured upto 150 secs by isothermal titration calorimetry assay; assay type: nucleic-acid assay
# HeLa = assay: Antiproliferative activity against human HeLa cells measured after 48 hrs by MTT assay; assay type: functional, cell-based
# Procedure, shortened: (§1)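 Cells exposed to the ligands for 48 h. Viability was read by MTT, and the IC50 was derived from the response.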
# MDA-MB-231 = assay: Antiproliferative activity against human MDA-MB-231 cells measured after 48 hrs by MTT assay; assay type: functional, cell-based; conditions: MDA-MB-231, 48 h; procedure, shortened: as §1
# Quadruplex DNA [2] = assay: Binding affinity to mito 0.5-15 G4 DNA (unknown origin) assessed as increase in fluorescence intensity by fluorescence spectrophotometric analysis; assay type: nucleic-acid assay
# Procedure, shortened: (§2)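 Oligonucleotides were pre-annealed at 95 °C for 10 min, then cooled slowly. Ligand (5 uM) was mixed with 20 uM DNA in buffer. Emission was collected over 550–800 nm, and enhancement was taken at 650 nm as F/F0.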
# Quadruplex DNA [3] = assay: Binding affinity to Mito 81 G4 DNA (unknown origin) assessed as increase in CD signal at 5 uM at 265 nM by circular dichroism spectroscopic analysis; assay type: nucleic-acid assay
# LoVo = assay: Antiproliferative activity against human LoVo cells measured after 48 hrs by MTT assay; assay type: functional, cell-based; procedure, shortened: as §1
# Quadruplex DNA [4] = assay: Binding affinity to Mito 81 G4 DNA (unknown origin) assessed as change in melting temperature at 5 uM by circular dichroism spectroscopic analysis; assay type: nucleic-acid assay
# HCT-116 [5] = assay: Downregulation of ND3 protein level in human HCT-116 cells at upto 4 uM incubated for 48 hrs by Western blot analysis; assay type: functional, cell-based
# [6] = Drug localization in human HCT-116 cells transfected with Cy5-HP19 non G4 DNA at 4 uM incubated for 1 hr by hoechst33342 staining based analysis; assay type: ADME, cell-based; conditions: hct-116, 1 h
# Procedure, shortened: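 HCT116 cells transfected with Cy5-labelled DNA (excitation 635 nm) for 24 h. Ligand 4 uM added for 1 h, then Hoechst33342 1 uM for 30 min. Colocalization of ligand with Cy5 quantified by Pearson r from confocal images.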
# HCT-116 [7] = assay: Antitumor activity against human HCT-116 cells xenografted in Balb/c nude mouse model assessed as inhibition of tumor growth at 5 mg/kg, iv administered every two days for 16 days; assay type: functional, organism-based; conditions: time 16.0 day
# Procedure, shortened: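 Male Balb/c nude mice carrying HCT116 xenografts, 6 per group. Dosing was intravenous every two days at 5 mg/kg, with a PBS-injected control group. Body weight and tumour growth were tracked. Tumours were excised and weighed after 16 days.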
# [8] = Drug localization in human HCT-116 cells overexpressing twinkle helicase by measuring red foci at 4 uM incubated for 1 hr by hoechst33342 staining based analysis; assay type: ADME, cell-based; conditions: hct-116, 1 h
# [9] = Toxicity in BALB/c nude mouse assessed as change in neutrophil count at 5 mg/kg, iv administered every two days for 16 days; assay type: organism-based; conditions: in vivo, 384 h, time 16 day
# Procedure, shortened: (§3)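 HCT116 xenograft-bearing male Balb/c nude mice (6/group) dosed iv at 5 mg/kg every two days or with PBS. Whole blood collected at sacrifice on day 16 for hematology parameters.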
# HCT-116 [10] = assay: Induction of apoptosis in human HCT-116 cells measured after 72 hrs by annexin V-BUV396 and 7-AAD staining based flow cytometry analysis; assay type: functional, cell-based; conditions: dose <= 4.0 µM
# Procedure, shortened: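 HCT116 cells treated at 0-4 uM for 72 h, stained with Annexin V-BUV396 and 7-AAD, and the apoptotic fraction quantified by flow cytometry.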
# Quadruplex DNA [11] = assay: Binding affinity to mito 0.5-15 G4 DNA (unknown origin) assessed as dissociation constant measured upto 150 secs by isothermal titration calorimetry assay; assay type: nucleic-acid assay
# HCT-116 [12] = assay: Downregulation of ND2 gene expression in human HCT-116 cells at 0 to 4 uM measured after 48 hrs by q-PCR analysis; assay type: functional, cell-based; conditions: dose 0-4 µM
# HCT-116 [13] = assay: Downregulation of ND5 mRNA level in human HCT-116 cells at 0 to 4 uM measured after 48 hrs by qRT-PCR analysis; assay type: functional, cell-based; conditions: dose 0-4 µM
# DNA = assay: Binding affinity to HP19 DNA (non-G4 DNA) (unknown origin) assessed as increase in CD signal at 5 uM by circular dichroism spectroscopic analysis; assay type: nucleic-acid assay
# HCT-116 [14] = assay: Upregulation of cleaved caspase-3 level in human HCT-116 cells at upto 4 uM measured after 72 hrs by Western blot analysis; assay type: functional, cell-based
# Procedure, shortened: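 HCT116 cells treated with ligand at 0-4 uM for 72 h. Lysates immunoblotted for Lamin B1, p53, p21, p16, gamma-H2A.x, caspase-3 and cleaved caspase-3, with beta-actin as loading control.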
# [15] = Drug localization in human HCT-116 cells overexpressing eBFP tagged Pif1 by measuring red foci at 4 uM incubated for 1 hr by hoechst33342 staining based analysis; assay type: ADME, cell-based; conditions: hct-116, 1 h
# Procedure, shortened: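 HCT116 cells overexpressing eBFP-tagged Pif1 (excitation 405 nm), with an eBFP-only control. Cells incubated with ligand 4 uM (excitation 488 nm) for 1 h, then red foci imaged by confocal microscopy in 100 cells. Mean ± SEM, t test.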
# Quadruplex DNA [16] = assay: Binding affinity to mito 55 G4 DNA (unknown origin) assessed as dissociation constant measured upto 450 secs by surface plasmon resonance assay; assay type: nucleic-acid assay
# Procedure, shortened: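 Surface plasmon resonance in buffer at 25 °C. Four G4-mtDNAs (Mito 78, Mito 55, Mito 29, Mito 0.5-16) and the hairpin HP19 served as substrates. Kd was derived from the sensorgrams.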
# [17] = Drug localization in nucleus of human HCT-116 cells at upto 4 uM incubated for 1 hrs by hoechst33342 staining based live cell imaging analysis; assay type: ADME, subcellular; conditions: hct-116, 1 h
# HCT-116 [18] = assay: Induction of mitochondrial dysfunction in human HCT-116 cells assessed as decrease in oxygen consumption rate at upto 4 uM incubated for 3 hrs by Seahorse XFe24 analyzer; assay type: functional, cell-based
# Procedure, shortened: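 Seahorse Mito-stress and glycolysis stress tests on HCT116 cells treated with ligand for 3 h. Oxygen consumption rate and extracellular acidification rate recorded.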
# HFF-1 = assay: Downregulation of ND5 mRNA level in human HFF-1 cells at 0 to 4 uM measured after 48 hrs by qRT-PCR analysis; assay type: functional, cell-based; conditions: dose 0-4 µM
# Quadruplex DNA [19] = assay: Binding affinity to mito 78 G4 DNA (unknown origin) assessed as increase in fluorescence intensity by fluorescence spectrophotometric analysis; assay type: nucleic-acid assay
# Procedure, shortened: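 Fluorescence titration in buffer. Ligand at 5 uM mixed with 20 uM pre-annealed DNA (95 °C for 10 min, slow cooling). Emission collected at 550-800 nm and monitored at 650 nm. Result reported as fold enhancement F/F0 over ligand alone.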
# HCT-116 [20] = assay: Antitumor activity against human HCT-116 cells xenografted in Balb/c nude mouse model assessed as induction of apoptosis at 5 mg/kg, iv administered every two days for 16 days by TUNEL staining based analysis; assay type: functional, organism-based; conditions: time 16.0 day
# Procedure, shortened: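 Tumours came from HCT116-xenografted male Balb/c nude mice given 5 mg/kg i.v. every two days, or PBS, for 16 days. Tumour tissue sections were stained by TUNEL for apoptosis and by Ki67 immunofluorescence for proliferation, then compared with the control group.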
# [21] = Toxicity in BALB/c nude mouse assessed as change in mean red blood cell volume at 5 mg/kg, iv administered every two days for 16 days; assay type: organism-based; conditions: in vivo, 384 h, time 16 day; procedure, shortened: as §3
# [22] = Drug localization in mitochondria of living human HCT-116 cells assessed as colocalization at 4 uM incubated for 1 hr by Mito-tracker deep red staining based analysis; assay type: ADME; conditions: hct-116, 1 h
# Quadruplex DNA [23] = assay: Binding affinity to mito 55 G4 DNA (unknown origin) assessed as increase in fluorescence intensity by fluorescence spectrophotometric analysis; assay type: nucleic-acid assay; procedure, shortened: as §2
smiles,measurement,setting,value
C(=C\c1ccc2ccccc2[n+]1CCCCCCCC[n+]1c(/C=C/c2ccc(N3CCCCC3)cc2)ccc2ccccc21)/c1ccc(N2CCCCC2)cc1.[I-].[I-],pKd,Quadruplex DNA [1],7.22
same,pIC50,HeLa,4.63
same,pIC50,MDA-MB-231,4.46
same,Activity,Quadruplex DNA [2],Active
same,Activity,Quadruplex DNA [3],Active
same,pIC50,LoVo,4.87
same,ΔTm,Quadruplex DNA [4],3.6 °C
same,Activity,HCT-116 [5],Active
same,Drug uptake,[6],Not Active
same,Activity,HCT-116 [7],Active
same,Drug uptake,[8],Active
same,Activity,[9],Non-Toxic
same,Activity,HCT-116 [10],Dose-Dependent Effect
same,pKd,Quadruplex DNA [11],7.22
same,Activity,HCT-116 [12],Active
same,Activity,HCT-116 [13],Active
same,Activity,DNA,inactive
same,Activity,HCT-116 [14],Active
same,Drug uptake,[15],Not Active
same,pKd,Quadruplex DNA [16],6.77
same,Drug uptake,[17],Not Active
same,Activity,HCT-116 [18],Active
same,Activity,HFF-1,Active
same,Activity,Quadruplex DNA [19],Active
same,Activity,HCT-116 [20],Active
same,Activity,[21],Non-Toxic
same,Drug uptake,[22],Active
same,Activity,Quadruplex DNA [23],Active

# From ChEMBL document CHEMBL5506013, “Mitochondria-Selective Dicationic Small-Molecule Ligand Targeting G-Quadruplex Structures for Human Colorectal Cancer Therapy” (J Med Chem, 2024)
